These results are taken from ChEMBL document CHEMBL2010714, “Radical-regulating and antiviral properties of ascorbic acid and its derivatives” (Bioorg Med Chem Lett, 2012).

One data set deals with Human alphaherpesvirus 1. Nature of the data set: Antiviral activity against Herpes simplex virus type 1 infected in human RD cells assessed as inhibition of virus-induced cytopathic effect. Format: functional, organism-based. The note with it: Human alphaherpesvirus 1, RD. In a few lines:
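Human RD cells infected with HSV-1. Cytopathic-effect method. Activity criterion: reduction in virus titer with test compound versus untreated infected control. EC50 and EC90 taken as concentrations suppressing virus replication by 50% and 90%. Maximum non-toxic concentration determined separately in uninfected cultures after 72 h incubation.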
(Protection from cytopathic effect is a common read-out in antiviral testing.)

Data set [1] can be described thus: Cytotoxicity against human RD cells assessed maximun non-toxic concentration. Format: cell-based. In a few lines:
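Maximum non-toxic concentration determined in uninfected human RD cell culture after 72 h incubation with compound.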

Data set [2] can be described thus: Selectivity ratio of MNTD for human RD cells to EC50 for HSV1. Format: ADME, cell-based. The procedure, abridged: (§1)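 HSV-1-infected human RD cells were assessed by cytopathic effect. Virus titer reduction relative to untreated control gave concentrations suppressing replication by 50% and 90% (EC50, EC90). Maximum non-toxic concentration was found in uninfected RD cells after 72 h. The ratio divides MNTC by EC50 or EC90.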

Data set [3] is described as follows: Selectivity ratio of MNTD for human RD cells to EC90 for HSV1. Format: ADME, cell-based. In a few lines:
as §1

Bounds are passed on as bounds.

With `O=C1O[C@H]([C@@H](O)CO)C(O)=C1O[C@H]1O[C@H](CO)[C@@H](O)[C@H](O)[C@H]1O`, in the data set on Human alphaherpesvirus 1, the half-maximal effective concentration (EC50) turned out to be 16.3 µM and the 90% effect concentration (EC90) came to 26.9 µM. In addition, the MNTC in data set [1] was 1.18 mM. The selectivity ratio in data set [2] turned out to be 72.7. In addition, the selectivity ratio in data set [3] worked out at 43.9.
The like results for `CCCCCCCCCCCCCCCC(=O)OC[C@H](O)[C@H]1OC(=O)C(O[C@H]2O[C@H](CO)[C@@H](O)[C@H](O)[C@H]2O)=C1O` were, in that order, 4.5 µM, 6.2 µM, 0.0868 mM, 19.2 and 13.9.
Consider `COC1=C(OC)[C@@H]([C@@H]2COC(C)(C)O2)OC1=O`, for which, in the data set with Human alphaherpesvirus 1, the EC50 is over 1640 µM. For the same compound, the MNTC in data set [1] was 1.64 mM. Besides, the selectivity ratio in data set [2] was under 1.
With `COC1=C(OC)[C@@H]([C@@H](O)CO)OC1=O`, in the data set with Human alphaherpesvirus 1, the 50% effective concentration (EC50) is 1810 µM and the EC90 came to 3280 µM. Also, the MNTC in data set [1] came out at 1.96 mM. The selectivity ratio in data set [2] came to 1.1. Further, the selectivity ratio in data set [3] worked out at 0.6.
Consider `O=C1O[C@H]([C@@H](O)CO)C(O)=C1O` [ASCORBIC ACID], for which, in the data set on Human alphaherpesvirus 1, the EC50 is over 2270 µM. Besides, the MNTC in data set [1] came to 2.27 mM. Also, the selectivity ratio in data set [2] was under 1.
The like results for `CCCCCCCCCCCCCCCC(=O)OC[C@H](O)[C@H]1OC(=O)C(O)=C1O` [ASCORBYL PALMITATE] were, in that order, over 240 µM, 0.24 mM and under 1.

One may read the EC50 as the concentration needed to bring the measured effect to its halfway point. The term EC90 denotes the concentration needed for an effect of 90%.
